pIC50: −log10 of the molar value. ≈ marks a conversion by molar mass, not a printed value. Calls of active or inactive are those of the source. No cut-off for these calls is given here.

The results in this text go back to ChEMBL document CHEMBL3867454, “Corallocins A-C, Nerve Growth and Brain-Derived Neurotrophic Factor Inducing Metabolites from the Mushroom Hericium coralloides” (J Nat Prod, 2016).

Series [1] has as its system 1321-N1. Kind of series: Induction of NGF secretion in human 1321N1 cells at 19.6 uM after 48 hrs. In kind it is functional, cell-based.
Series [2] deals with PC-12. Kind of series: Intrinsic neurotrophic activity in rat PC12 cells in conditioned 1321N1 culture medium assessed as neurite outgrowth at 19.6 uM measured after 48 hrs by light microscopy method. In kind it is functional, cell-based.
The nature of series [3]: Increase in BDNF expression in human 1321N1 cells at 19.6 uM measured after 6 hrs by semiquantitative RT-PCR analysis relative to DMSO-control. It counts as functional. The method in brief:
(§1)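 1321N1 astrocytes were grown to confluence on 3.5 cm plates and switched to serum-free DMEM 24 h before compound addition. Primers were specific for GAPDH, NGF (189 bp) and BDNF (101 bp). PCR programs: GAPDH 20 cycles at 60 °C annealing; NGF 30 cycles at 61 °C; BDNF 30 cycles at 58 °C. Products were run on 1% or 2% agarose, with GAPDH as loading control and identity confirmed by sequencing. n = 3 independent experiments.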

The nature of series [4]: Upregulation of NGF expression in human 1321N1 cells at 19.6 uM measured after 6 hrs by semiquantitative RT-PCR analysis relative to DMSO-control. In kind it is functional, cell-based. In outline: as §1
Series [5] deals with 1321-N1. Kind of series: Induction of NGF secretion in human 1321N1 cells at 57.8 uM after 48 hrs. In kind it is functional, cell-based.
The subject of a further series is 1321N1 (Homo sapiens). Kind of series: Cytotoxicity against human 1321N1 cells assessed as induction of cell death measured after 24 hrs. The conditions noted are these: pooled result: one value given for 2 cell lines, strains, targets or settings.
Series [6] in a line: Increase in BDNF expression in human 1321N1 cells at 68.9 uM measured after 6 hrs by semiquantitative RT-PCR analysis relative to DMSO-control. In kind it is functional. In outline: as §1
Series [7] can be described thus: Antifungal activity against Mucor plumbeus MUCL 49355 measured after 20 to 24 hrs by serial dilution assay. In kind it is functional.
Series [8] in a line: Cytotoxicity against human KB-3-1cells measured after 5 days by MTT assay. It counts as functional, cell-based. The following applies: KB 3-1, 120 h. The method in brief: (§2)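 Compounds added from 30 μg/mL methanol stocks by serial dilution in 96-well plates. L929 was cultured in DMEM, MCF-7 and KB-3-1 in RPMI-1640, all with 10% FCS, 5% CO2, 37 °C, 5 days. Methanol was the negative control and epothilone A the positive control. IC50 values were derived from the dilution series.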
(In general: Tetrazolium assays rely on reduction of a dye to a coloured formazan, in cell work by metabolically active cells.)

The nature of series [9]: Cytotoxicity against HUVEC measured after 5 days by MTT assay. In kind it is functional, cell-based. The conditions noted are these: Homo sapiens, 120 h.
Series [10] can be described thus: Upregulation of NGF expression in human 1321N1 cells at 68.9 uM measured after 6 hrs by semiquantitative RT-PCR analysis relative to DMSO-control. In kind it is functional, cell-based. The method in brief: as §1
Series [11] can be described thus: Cytotoxicity against human MCF7 cells measured after 5 days by MTT assay. In kind it is functional, cell-based. The following applies: MCF7, 120 h. In outline:
as §2

The nature of series [12]: Cytotoxicity against mouse L929 cells measured after 5 days by MTT assay. It counts as functional, cell-based. The conditions noted are these: L929, 120 h. The method in brief:
as §2

A short description of series [13]: Upregulation of NGF expression in human 1321N1 cells at 57.8 uM measured after 6 hrs by semiquantitative RT-PCR analysis relative to DMSO-control. It counts as functional, cell-based. The method in brief:
as §1

Series [14] relates to PC-12. In words: Intrinsic neurotrophic activity in rat PC12 cells in conditioned 1321N1 culture medium assessed as neurite outgrowth at 57.8 uM measured after 48 hrs by light microscopy method. It counts as functional, cell-based.

In the case of `COc1cc2c(c(O)c1C/C=C(\C)CCC=C(C)C)CN(CCc1c[nH]c3ccccc13)C2=O`, the outcome in the series on 1321-N1 [1], in the series with PC-12 [2] and in the series with 1321-N1 [5] was Active. The “fold change (FC)” value in series [3] worked out at 1.9; in [4] it was 5. For the same compound, the MNTC at 24 h with 1321N1 (Homo sapiens) was determined as 19.6 µM.

In general, MIC refers to the lowest concentration found to suppress growth. A higher MIC goes with a less susceptible organism. By pIC50 is commonly meant the IC50 on a negative log10 scale, so that one unit is a factor of ten. With `COc1cc2c(c(O)c1C/C=C(\C)CCC=C(C)C)CN(CCc1ccc(O)cc1)C2=O`, the “fold change (FC)” value in [6] is 1.5; in series [10], 2. The compound also returned a minimum inhibitory concentration (MIC) in series [7] of 57.4 µM (≈ 25 µg/mL). Moreover, the pIC50 in [8] was 4.94; in series [9], 5.68; in series [11], 5.04; in series [12], 4.83. Also, the MNTC at 24 h in the series with 1321N1 (Homo sapiens) stood at 68.9 µM.

In the case of `COc1cc2c(c(O)c1C/C=C(\C)CC/C=C(\C)C(=O)O)COC2=O`, the result in the series with 1321-N1 [1], in the series on 1321-N1 [5] and with PC-12 [14] was Active. The MNTC at 24 h with 1321N1 (Homo sapiens) came to 57.8 µM. The compound also returned a fold change (FC) in series [13] of 3.
